Laboratory results published in ChEMBL document CHEMBL1128434, “Gonadotropin-releasing hormone antagonists: novel members of the azaline B family” (1995).
Blank lines part the entries; values can stand above or below the compound they belong to.

Experiments:
[1] = target: T1, Gonadotropin-releasing hormone receptor (Rattus norvegicus) (UniProt P30969); test: Duration of action, measured using castrated male rat assay to inhibit luteinizing hormone release.; fully active at 24 hr but not at 48 hr; type: functional
T1 sequence (whole entry): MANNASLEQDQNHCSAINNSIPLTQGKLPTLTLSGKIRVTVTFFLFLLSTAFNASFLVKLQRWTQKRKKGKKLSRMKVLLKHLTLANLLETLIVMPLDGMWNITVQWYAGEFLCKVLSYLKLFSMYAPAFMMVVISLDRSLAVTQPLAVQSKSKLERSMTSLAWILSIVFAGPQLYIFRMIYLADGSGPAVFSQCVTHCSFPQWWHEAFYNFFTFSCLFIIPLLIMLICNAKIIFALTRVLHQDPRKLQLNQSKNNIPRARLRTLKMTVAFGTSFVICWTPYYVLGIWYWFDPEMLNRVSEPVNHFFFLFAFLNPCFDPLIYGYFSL

[2] = species: Rattus norvegicus; test: Effect in the anti ovulatory assay (AOA) in rats expressed as no. of rats ovulating/No of rats treated at 0.5 mg; 3/4; type: functional
[3] = species: Rattus norvegicus; test: Effect in the anti ovulatory assay (AOA) in rats expressed as no. of rats ovulating/No of rats treated at 1.0 mg; 5/8; type: functional
[4] = target: T1, Gonadotropin-releasing hormone receptor (Rattus norvegicus); test: In vitro potency to inhibit GnRH-mediated LH secretion by cultured pituitary cells relative to [Ac-delta-Pro1,DFpa2,DTrp36]GnRH.; type: functional, cell-based; details: Pituitary gland cell
Outline: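 Dispersed rat pituitary cells in culture; antagonist inhibition of GnRH-stimulated LH secretion. Potency expressed relative to standard antagonist [Ac-Δ3Pro1,D4FPhe2,DTrp3,6]GnRH taken as 1.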

[5] = species: Rattus norvegicus; test: Effect in the anti ovulatory assay (AOA) in rats expressed as no. of rats ovulating/No of rats treated at 0.5 mg; 8/8; type: functional
[6] = species: Rattus norvegicus; test: Effect in the anti ovulatory assay (AOA) in rats expressed as no. of rats ovulating/No of rats treated at 1.0 mg; 4/15; type: functional
[7] = species: Rattus norvegicus; test: Effect in the anti ovulatory assay (AOA) in rats expressed as no. of rats ovulating/No of rats treated at 2.5 mg; 0/2; type: functional
[8] = species: Rattus norvegicus; test: Effect in the anti ovulatory assay (AOA) in rats expressed as no. of rats ovulating/No of rats treated at 1.0 mg; 9/12; type: functional
[9] = species: Rattus norvegicus; test: Effect in the anti ovulatory assay (AOA) in rats expressed as no. of rats ovulating/No of rats treated at 0.5 mg; 3/3; type: functional
[10] = species: Rattus norvegicus; test: Effect in the anti ovulatory assay (AOA) in rats expressed as no. of rats ovulating/No of rats treated at 1.0 mg; 3/7; type: functional
[11] = species: Rattus norvegicus; test: Effect in the anti ovulatory assay (AOA) in rats expressed as no. of rats ovulating/No of rats treated at 50 mg; 4/8; type: functional
[12] = species: Rattus norvegicus; test: Effect in the anti ovulatory assay (AOA) in rats expressed as no. of rats ovulating/No of rats treated at 100 mg; 0/4; type: functional
[13] = species: Rattus norvegicus; test: Effect in the anti ovulatory assay (AOA) in rats expressed as no. of rats ovulating/No of rats treated at 10 mg; 2/2; type: functional
[14] = target: T1, Gonadotropin-releasing hormone receptor (Rattus norvegicus); test: Effect in the anti ovulatory assay (AOA) in rats expressed as no. of rats ovulating/No of rats treated at 2.5 mg; 0/8; type: functional
[15] = species: Rattus norvegicus; test: Effect in the anti ovulatory assay (AOA) in rats expressed as no. of rats ovulating/No of rats treated at 1.0 mg; 6/6; type: functional
[16] = species: Rattus norvegicus; test: Effect in the anti ovulatory assay (AOA) in rats expressed as no. of rats ovulating/No of rats treated at 1.0 mg; 2/8; type: functional
[17] = species: Rattus norvegicus; test: Effect in the anti ovulatory assay (AOA) in rats expressed as no. of rats ovulating/No of rats treated at 2.5 mg; 2/7; type: functional

Duration of action [1]: 24 h
Relative potency [4]: 0.85
Structure (SMILES): CC(=O)NCC(=O)Nc1ccc(C[C@H](NC(=O)[C@H](CO)NC(=O)[C@@H](Cc2cccnc2)NC(=O)[C@@H](Cc2ccc(Cl)cc2)NC(=O)[C@@H](Cc2ccc3ccccc3c2)NC(C)=O)C(=O)N[C@H](Cc2ccc(NC(=O)CNC(C)=O)cc2)C(=O)N[C@@H](CC(C)C)C(=O)N[C@@H](CCCCNC(C)C)C(=O)N2CCC[C@H]2C(=O)N[C@H](C)N)cc1
No. of rats ovulated [2]: 3
No. of rats ovulated [3]: 5

Duration of action [1]: 24 h
Relative potency [4]: 0.47
Structure (SMILES): CC(=O)N[C@@H](Cc1c[nH]cn1)C(=O)Nc1ccc(C[C@H](NC(=O)[C@H](CO)NC(=O)[C@@H](Cc2cccnc2)NC(=O)[C@@H](Cc2ccc(Cl)cc2)NC(=O)[C@@H](Cc2ccc3ccccc3c2)NC(C)=O)C(=O)N[C@H](Cc2ccc(NC(=O)[C@@H](Cc3c[nH]cn3)NC(C)=O)cc2)C(=O)N[C@@H](CC(C)C)C(=O)N[C@@H](CCCCNC(C)C)C(=O)N2CCC[C@H]2C(=O)N[C@H](C)N)cc1
No. of rats ovulated [5]: 8
No. of rats ovulated [6]: 4
No. of rats ovulated [7]: 0

Relative potency [4]: 2.8
Structure (SMILES): CC(=O)Nc1ccc(C[C@@H](NC(=O)[C@H](Cc2ccc(O)cc2)NC(=O)[C@H](CO)NC(=O)[C@@H](Cc2cccnc2)NC(=O)[C@@H](Cc2ccc(Cl)cc2)NC(=O)[C@@H](Cc2ccc3ccccc3c2)NC(C)=O)C(=O)N[C@@H](CC(C)C)C(=O)N[C@@H](CCCCNC(C)C)C(=O)N2CCC[C@H]2C(=O)N[C@H](C)N)cc1
No. of rats ovulated [9]: 3
No. of rats ovulated [10]: 3

No. of rats ovulated [14]: 0
Structure (SMILES): CCCC(=O)Nc1ccc(C[C@H](NC(=O)[C@H](CO)NC(=O)[C@@H](Cc2cccnc2)NC(=O)[C@@H](Cc2ccc(Cl)cc2)NC(=O)[C@@H](Cc2ccc3ccccc3c2)NC(C)=O)C(=O)N[C@H](Cc2ccc(NC(=O)CCC)cc2)C(=O)N[C@@H](CC(C)C)C(=O)N[C@@H](CCCCNC(C)C)C(=O)N2CCC[C@H]2C(=O)N[C@H](C)N)cc1
No. of rats ovulated [15]: 6

Continued, compound first:

Structure (SMILES): CC(=O)N[C@H](Cc1ccc2ccccc2n1)C(=O)N[C@H](Cc1ccc(Cl)cc1)C(=O)N[C@H](Cc1cccnc1)C(=O)N[C@@H](CO)C(=O)N[C@@H](Cc1ccc(Nc2n[nH]c(N)n2)cc1)C(=O)N[C@H](Cc1ccc(Nc2n[nH]c(N)n2)cc1)C(=O)N[C@@H](CC(C)C)C(=O)N[C@@H](CCCCNC(C)C)C(=O)N1CCC[C@H]1C(=O)N[C@H](C)N
No. of rats ovulated [8]: 9

Structure (SMILES): CC(=O)N[C@H](Cc1ccc2ccccc2c1)C(=O)N[C@H](Cc1ccc(Cl)cc1)C(=O)N[C@H](Cc1cccnc1)C(=O)N[C@@H](CO)C(=O)N(C)[C@@H](Cc1ccc(Nc2n[nH]c(N)n2)cc1)C(=O)N[C@H](Cc1ccc(Nc2n[nH]c(N)n2)cc1)C(=O)N[C@@H](CC(C)C)C(=O)N[C@@H](Cc1ccc(NC(C)C)cc1)C(=O)N1CCC[C@H]1C(=O)N[C@H](C)N
No. of rats ovulated [11]: 4
No. of rats ovulated [12]: 0
No. of rats ovulated [13]: 2

Structure (SMILES): CC(=O)N[C@H](Cc1ccc2ccccc2c1)C(=O)N[C@H](Cc1ccc(Cl)cc1)C(=O)N[C@H](Cc1cccnc1)C(=O)N[C@@H](CO)C(=O)N[C@@H](Cc1ccc(NC(=O)[C@H](C)Nc2n[nH]c(N)n2)cc1)C(=O)N[C@H](Cc1ccc(NC(=O)[C@@H](C)Nc2n[nH]c(N)n2)cc1)C(=O)N[C@@H](CC(C)C)C(=O)N[C@@H](CCCCNC(C)C)C(=O)N1CCC[C@H]1C(=O)N[C@H](C)N
Duration of action [1]: 24 h
No. of rats ovulated [16]: 2
Relative potency [4]: 0.36

Structure (SMILES): CC(=O)N[C@H](Cc1ccc2ccccc2c1)C(=O)N[C@H](Cc1ccc(Cl)cc1)C(=O)N[C@H](Cc1cccnc1)C(=O)N[C@@H](CO)C(=O)N(C)[C@@H](Cc1ccc(O)cc1)C(=O)N[C@H](Cc1ccc(Nc2n[nH]c(N)n2)cc1)C(=O)N[C@@H](CC(C)C)C(=O)N[C@@H](CCCCNC(C)C)C(=O)N1CCC[C@H]1C(=O)N[C@H](C)N
No. of rats ovulated [17]: 2
